The text below walks through data of ChEMBL document CHEMBL1156021, “Design, synthesis, and evaluation of novel 3-amino-4-hydrazine-cyclobut-3-ene-1,2-diones as potent and selective CXCR2 chemokine receptor antagonists” (Bioorg Med Chem Lett, 2009).

Each structure is given as a SMILES string. pIC50, pKi: −log10 of the molar value.

Series [1] has as its target T1, C-X-C chemokine receptor type 2 (Homo sapiens, UniProt P25025).
T1 sequence (P25025 whole entry): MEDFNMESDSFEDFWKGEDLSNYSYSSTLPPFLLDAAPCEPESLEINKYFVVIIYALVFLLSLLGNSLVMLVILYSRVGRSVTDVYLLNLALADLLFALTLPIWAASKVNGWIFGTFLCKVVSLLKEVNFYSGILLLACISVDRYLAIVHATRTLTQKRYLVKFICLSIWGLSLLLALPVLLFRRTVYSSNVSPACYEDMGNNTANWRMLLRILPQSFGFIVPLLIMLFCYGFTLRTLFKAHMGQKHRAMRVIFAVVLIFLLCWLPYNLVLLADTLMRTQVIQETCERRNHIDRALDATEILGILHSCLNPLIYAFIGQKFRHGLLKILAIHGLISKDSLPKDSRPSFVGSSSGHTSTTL
In words: Displacement of [125I]IL-8 from human CXCR2 expressed in mouse BaF3 cells by liquid scintillation counting. It is filed as cell-based. The method, boiled down: (§1)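 SPA competition binding with receptor-overexpressing membranes (CXCR2 or CXCR1, CXCR1 at twice the membrane amount) mixed with 2 mg/mL wheatgerm-agglutinin-coated SPA beads. Buffer was 25 mM HEPES, 3 mM MgCl2, pH 7.4; the membrane and bead mix was held on ice 5 min. Tracer was [125I]IL-8 from a 0.040 nM stock. Compounds were half-log serially diluted in DMSO. Plates were incubated 2 h at room temperature, protected from light, then counted by liquid scintillation.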

For a further series, the species on record is Homo sapiens. In words: Selectivity ratio of Ki for human CXCR1 to Ki for human CXCR2. In short, it runs like this: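 Scintillation proximity binding assays on membranes over-expressing CXCR2 or CXCR1, with CXCR1 membranes at twice the CXCR2 membrane level. Membranes were premixed with 2 mg/mL wheatgerm-agglutinin SPA beads in 25 mM HEPES, 3 mM MgCl2, pH 7.4, 5 min on ice. Half-log serial DMSO dilutions were added with [125I]IL-8 (0.040 nM stock). Plates were kept 2 h at room temperature in the dark, then read by scintillation counting.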

A short description of series [2]: Metabolic stability in human liver microsomes assessed as half life at 1 uM. The format is ADME, Microsome.
The nature of series [3]: Metabolic stability in human liver microsomes assessed as compound remaining at 1 uM after 120 mins. The format is ADME, Microsome. The following applies: read-out: Stability.
Series [4] concerns the target T2, C-X-C chemokine receptor type 1 (Homo sapiens, UniProt P25024).
T2 sequence (P25024 whole entry): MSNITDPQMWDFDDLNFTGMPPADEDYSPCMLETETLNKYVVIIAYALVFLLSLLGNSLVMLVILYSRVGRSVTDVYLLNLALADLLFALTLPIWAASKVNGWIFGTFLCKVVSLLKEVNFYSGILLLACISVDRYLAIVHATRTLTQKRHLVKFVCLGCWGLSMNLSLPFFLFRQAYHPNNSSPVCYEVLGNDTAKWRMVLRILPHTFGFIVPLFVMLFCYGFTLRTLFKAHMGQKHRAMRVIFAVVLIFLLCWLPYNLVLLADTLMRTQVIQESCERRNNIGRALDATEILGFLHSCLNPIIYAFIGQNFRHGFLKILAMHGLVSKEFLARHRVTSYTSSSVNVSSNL
Briefly: Displacement of [125I]IL-8 from human CXCR1 expressed in mouse BaF3 cells by liquid scintillation counting. It is filed as cell-based. The method, boiled down: as §1

The nature of series [5]: Metabolic stability in rat liver microsomes assessed as half life at 1 uM. The format is ADME, Microsome.

As to `CCN(Nc1c(Nc2cccc(C(=O)N(C)C)c2O)c(=O)c1=O)c1ccccc1`, the pKi was 6.96 in series [1] and 5.39 in series [4]. Also, in the series listed under Homo sapiens, the Ratio Ki was found to be 40. Further, the half-life at 1 µM in series [2] was greater than 2 h. In series [3], the remaining at 2 h, 1 µM was greater than 50%.
Regarding `CCN(CC)Nc1c(Nc2cccc(C(=O)N(C)C)c2O)c(=O)c1=O`, the figures for the half-life at 1 µM in series [5] and in series [2] were 1.4 h and greater than 2 h, respectively. The pIC50 in series [1] was 5.73. The values for the pKi in series [1] and in series [4] were 6.92 and 5.01, respectively. Also, the Ratio Ki in the series listed under Homo sapiens worked out at 80. In series [3], the remaining at 2 h, 1 µM is greater than 50%.
Turning to `CCN(Nc1c(Nc2cccc(C(=O)N(C)C)c2O)c(=O)c1=O)C(C)=O`, in series [1], the pIC50 was 5.48 and the pKi is 6.49. Besides, the pKi in series [4] is less than 4.92.
`CCN(Nc1c(Nc2cccc(C(=O)N(C)C)c2O)c(=O)c1=O)C(=O)c1ccc(F)cc1`: the pKi in series [1] is 6.59; in series [4] it was less than 4.92. In addition, in the series filed under Homo sapiens, the Ratio Ki is greater than 46.
As for `CCN(Nc1c(Nc2cccc(C(=O)N(C)C)c2O)c(=O)c1=O)c1ccc(OC)cc1`, the results for the pKi in series [1] and in series [4] were 6.74 and 5.19, respectively. For the same molecule, the Ratio Ki in the series listed under Homo sapiens came to 40.
For `CCN(Cc1ccc(F)cc1)Nc1c(Nc2cccc(C(=O)N(C)C)c2O)c(=O)c1=O`, the pKi in series [1] was 5.14; in series [4], less than 4.92.
Take `CCN(Nc1c(Nc2cccc(C(=O)N(C)C)c2O)c(=O)c1=O)c1ccc(F)cc1`: the pKi in series [1] is 6.26; in series [4] it was less than 4.92. Also, in the series filed under Homo sapiens, the Ratio Ki is greater than 20.
For `CCN(Nc1c(Nc2cccc(C(=O)N(C)C)c2O)c(=O)c1=O)c1ccccn1`, the pKi was 6.89 in series [1] and 5.28 in series [4]. For the same molecule, the Ratio Ki in the series filed under Homo sapiens stood at 40. For the same molecule, the half-life at 1 µM in series [2] is greater than 2 h. In addition, in series [3], the remaining at 2 h, 1 µM was greater than 50%.
For `CCNNc1c(Nc2cccc(C(=O)N(C)C)c2O)c(=O)c1=O`, in series [1], the pIC50 is 5.26.
